Published values gathered from unrelated publications.
Each line is one published result; the experiments were not run side by side. pKi: −log10 of the molar value.
Target: Mu-type opioid receptor (Oprm1, Rattus norvegicus, UniProt P33535)

CCc1cccc(C)c1C[C@H](NC(=O)[C@@H](CCCNC(=N)N)NC(=O)[C@@H](N)Cc1c(C)cc(O)cc1C)C(=O)N[C@@H](CCCCN)C(N)=O — pKi (ligand displacement; radioligand; cell membranes): 10.02
C[C@@H](NC(=O)[C@@H](N)Cc1ccc(O)cc1)C(=O)NCC(=O)N[C@@H](Cc1ccccc1)C(=O)N(C)CCC[C@@]1(c2ccc(F)cc2)OCc2cc(C#N)ccc21 — pKi (cell-free assay): 7.06
Cc1cc(O)cc(C)c1C[C@H](N)C(=O)N1CCc2ccc(Cc3cccc(N)c3)cc2C1 — pKi (ligand displacement; radioligand; cell membranes): 8.01
Cc1cc(O)cc(C)c1C[C@H](N)C(=O)N[C@H](C)C(=O)NCC(=O)N[C@@H](Cc1ccc(Cl)cc1)C(=O)N(C)CCC[C@@]1(c2ccc(F)cc2)OCc2cc(C#N)ccc21 — pKi (cell-free assay): 7.92
NC(N)=Nc1ccc2[nH]c3c(c2c1)C[C@@]1(O)[C@H]2Cc4ccc(O)c5c4[C@@]1(CCN2CC1CC1)[C@H]3O5 — pKi (ligand displacement; radioligand; cell membranes): 8.04
Cc1cccc(Cc2ccc3c(c2)CN(C(=O)[C@@H](N)Cc2c(C)cc(O)cc2C)CC3)c1 — pKi (ligand displacement; radioligand; cell membranes): 8.51
C[C@@H](NC(=O)C[C@@H](N)Cc1ccc(O)cc1)C(=O)NCC(=O)N[C@@H](Cc1ccccc1)C(=O)NNC(=O)[C@H](Cc1ccccc1)NC(=O)CNC(=O)[C@@H](C)NC(=O)C[C@@H](N)Cc1ccc(O)cc1 — pKi (ligand displacement; radioligand): 7.21
Cc1cc(O)cc(C)c1C[C@H](N)C(=O)N1CCc2ccc(Cc3ccccc3N)cc2C1 — pKi (ligand displacement; radioligand; cell membranes): 8.68
CCCC[C@@H](NC(=O)[C@@H](N)Cc1ccc(O)cc1)C(=O)NCC(=O)N[C@@H](Cc1ccc(F)cc1)C(=O)N(C)CCC[C@@]1(c2ccc(F)cc2)OCc2cc(C#N)ccc21 — pKi (cell-free assay): 7.80
N=C(N)NCCC[C@@H]1NC(=O)[C@H](Cc2ccc(O)cc2)NC(=O)[C@@H](CCCCN)NC(=O)[C@@H](Cc2ccccc2)NC1=O — pKi (ligand displacement; radioligand; cell membranes): 6.77
Cc1cc(C)c(C[C@H](NC(=O)[C@@H](CCCNC(=N)N)NC(=O)[C@@H](N)Cc2c(C)cc(O)cc2C)C(=O)N[C@@H](CCCCN)C(N)=O)c(C)c1 — pKi (ligand displacement; radioligand; cell membranes): 9.80
Oc1cccc([C@@]23CCC[C@@H]([C@@H]2O)N(CC=Cc2ccccc2)CC3)c1 — pKi (ligand displacement; radioligand): 7.60
Cc1cc(O)cc(C)c1C[C@H](C)C(=O)N[C@@H]1C/C=C/CC[C@@H](C(N)=O)NC(=O)[C@H](Cc2ccccc2)NC(=O)[C@H](Cc2ccccc2)NC1=O — pKi (ligand displacement; radioligand; cell membranes): 6.49
Cc1cc(O)cc(C)c1C[C@H](N)C(=O)N1CCc2ccc(Cc3cccc([N+](=O)[O-])c3)cc2C1 — pKi (ligand displacement; radioligand; cell membranes): 8.51
